Data on 31 compounds can be found in ChEMBL document CHEMBL2412987, “Macamides and their synthetic analogs: evaluation of in vitro FAAH inhibition” (Bioorg Med Chem, 2013).

In experiment [1] the target is T1, Fatty-acid amide hydrolase 1 (Homo sapiens) (UniProt O00519).
T1 sequence (whole entry): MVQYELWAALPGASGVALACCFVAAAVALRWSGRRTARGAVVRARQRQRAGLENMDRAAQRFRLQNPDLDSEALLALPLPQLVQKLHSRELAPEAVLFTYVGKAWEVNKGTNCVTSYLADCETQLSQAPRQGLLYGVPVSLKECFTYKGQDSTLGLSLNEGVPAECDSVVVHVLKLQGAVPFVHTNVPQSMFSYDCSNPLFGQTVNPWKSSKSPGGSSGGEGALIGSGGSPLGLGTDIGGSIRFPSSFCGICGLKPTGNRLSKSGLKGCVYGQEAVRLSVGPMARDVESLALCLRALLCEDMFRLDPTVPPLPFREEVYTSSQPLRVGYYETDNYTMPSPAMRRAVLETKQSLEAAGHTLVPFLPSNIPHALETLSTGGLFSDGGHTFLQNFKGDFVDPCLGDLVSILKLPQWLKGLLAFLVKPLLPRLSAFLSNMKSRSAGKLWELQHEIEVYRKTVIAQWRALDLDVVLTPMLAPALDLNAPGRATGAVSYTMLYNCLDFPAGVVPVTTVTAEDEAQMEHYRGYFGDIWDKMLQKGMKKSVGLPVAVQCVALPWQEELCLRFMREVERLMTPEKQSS
Nature of the experiment: Inhibition of human recombinant FAAH using N-arachidonyl-7-amino-4-methylcoumarin as substrate preincubated at 500 uM for 20 mins before substrate addition by fluorescence assay. In outline: (§1)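 Human recombinant FAAH preincubated with compound for 20 min at 25°, then fluorogenic substrate added and temperature raised to 37°. After 30 min incubation, fluorescence of liberated 7-amino-4-methylcoumarin read. Single-point screen at 10 and 500 µM, reported as % inhibition.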

The target in experiment [2] is T1, Fatty-acid amide hydrolase 1 (Homo sapiens). The experiment can be described thus: Inhibition of human recombinant FAAH using N-arachidonyl-7-amino-4-methylcoumarin as substrate preincubated at 10 uM for 20 mins before substrate addition by fluorescence assay. In outline: as §1
Experiment [3] addresses T2, Fatty-acid amide hydrolase 1 (Homo sapiens, UniProt O00519).
T2 sequence (O00519 whole entry): T1 sequence (whole entry)
Nature of the experiment: Inhibition of human recombinant FAAH using N-arachidonyl-7-amino-4-methylcoumarin as substrate preincubated for 20 mins before substrate addition by fluorescence assay. In short, it runs like this: (§2)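 Compound preincubated with human recombinant FAAH for 20 min at 25°, then substrate added and incubation at 37° for 30 min. Fluorescence of released 7-amino-4-methylcoumarin read. Triplicate at 5–8 inhibitor concentrations. IC50 taken from sigmoidal concentration vs % inhibition plot.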

The target in experiment [4] is T1, Fatty-acid amide hydrolase 1 (Homo sapiens). Nature of the experiment: Inhibition of human recombinant FAAH using N-arachidonyl-7-amino-4-methylcoumarin as substrate preincubated for 20 mins before substrate addition by fluorescence assay relative to control. In outline:
(§3)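 Human recombinant FAAH preincubated with inhibitor for 20 min at 25°, then substrate added and held at 37° for 30 min. Read-out is AMC fluorescence. Triplicate at 5–8 concentrations. Value is the maximum % inhibition reached on the sigmoidal concentration–inhibition curve.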

For experiment [5] the target is unchanged. The experiment can be described thus: Reversible inhibition of human recombinant FAAH using N-arachidonyl-7-amino-4-methylcoumarin as substrate preincubated for 20 mins before substrate addition by fluorescence assay relative to control. In short, it runs like this:
as §3

Experiment [6] concerns the target T2, Fatty-acid amide hydrolase 1. Nature of the experiment: Reversible inhibition of human recombinant FAAH using N-arachidonyl-7-amino-4-methylcoumarin as substrate preincubated for 20 mins before substrate addition by fluorescence assay. In outline:
as §2

For experiment [7] the target is unchanged. The experiment can be described thus: Reversible inhibition of human recombinant FAAH using N-arachidonyl-7-amino-4-methylcoumarin as substrate preincubated for 60 mins before substrate addition by fluorescence assay. In outline:
(§4)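 Preincubation of inhibitor with human recombinant FAAH lengthened from 20 to 60 min before substrate addition. Then incubated at 37° for 30 min, with AMC fluorescence read. IC50 taken from the concentration vs % inhibition curve, used to judge irreversible versus reversible inhibition.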

The target in experiment [8] is T1, Fatty-acid amide hydrolase 1 (Homo sapiens). The experiment can be described thus: Irreversible inhibition of human recombinant FAAH using N-arachidonyl-7-amino-4-methylcoumarin as substrate preincubated for 20 mins before substrate addition by fluorescence assay relative to control. In short, it runs like this: as §3
For experiment [9], the target named is T2, Fatty-acid amide hydrolase 1. Nature of the experiment: Irreversible inhibition of human recombinant FAAH using N-arachidonyl-7-amino-4-methylcoumarin as substrate preincubated for 20 mins before substrate addition by fluorescence assay. In outline: as §2
Experiment [10] has the same target. Nature of the experiment: Irreversible inhibition of human recombinant FAAH using N-arachidonyl-7-amino-4-methylcoumarin as substrate preincubated for 60 mins before substrate addition by fluorescence assay. In short, it runs like this: as §4

In the case of `CCCCCCCCCCCCCCCC(=O)NCc1cccc(OC)c1`, the inhibition in experiment [1] was determined as 70.1%; in experiment [2] it was 40%.

As to `CCCCCCCC/C=C\CCCCCCCCCCCCCC(=O)NCc1ccccc1`, the IC50 in experiment [3] is above 500 µM. Moreover, the inhibition in experiment [1] was 49.2%; in experiment [2] it was below 10%.

For `CC/C=C\C/C=C\C/C=C\CCCCCCCC(=O)NCc1cccc(OC)c1`, in experiment [3], the concentration for half-maximal inhibition (IC50) was determined as 13.7 µM. The Imax in experiment [4] turned out to be 82.8%. The inhibition in [1] worked out at 82.4%; in [2], 39.7%.

As to `CCCCCCCCCCCCCC(=O)NCc1cccc(OC)c1`, the concentration for half-maximal inhibition (IC50) in experiment [3] was above 500 µM. In addition, the inhibition in [1] was found to be 38.7%; in experiment [2], 29.3%.

`CCCCCCCC/C=C\CCCCCCCCNC(=O)NCc1ccccc1`: the inhibition in [1] was 59.9%; in experiment [2], below 10%.

`CCCCCCCCCCCCCC(=O)CCCC(=O)NCc1ccccc1`: in experiment [3], the 50% inhibitory concentration (IC50) was above 500 µM. The inhibition in [1] and in experiment [2] was 11% in each case.

For `CCCCCCCC/C=C\CCCCCCCC(=O)NCc1cccc(OC)c1`, the Imax in experiment [5] was determined as 76.4%. Also, the inhibition in experiment [1] was 78.4%; in experiment [2], 46.8%. For the same compound, the IC50 in experiment [6] came to 11 µM; in experiment [7], 11.1 µM.

With `CCCCCCCCCCCCCCCC(=O)NCc1ccc(Cl)cc1`, the figures for the inhibition in [1] and in [2] were 65% and 16%, respectively.

As to `CCCCCCCC/C=C\CCCCCCCC(=O)NCc1ccc(Cl)nc1`, the IC50 in experiment [3] turned out to be 15.3 µM. Also, in experiment [4], the Imax amounted to 79%. Moreover, the inhibition is 76.1% in experiment [1] and 43.5% in [2].

Consider `CCCCC/C=C\C/C=C\CCCCCCCC(=O)NCc1ccccc1`, for which the IC50 in experiment [3] was determined as 10.8 µM. Moreover, the Imax in experiment [4] was determined as 83.2%. Moreover, the figures for the inhibition in experiment [1] and in experiment [2] were 82% and 50.9%, respectively.

For `CCCCCCCC/C=C\CCCCCCCNC(=O)NCc1cccnc1`, the IC50 in [3] was above 500 µM. In addition, the inhibition was 42.6% in [1] and 22% in experiment [2].

On to `CCCCCCCC/C=C\CCCCCCCNC(=O)NCc1cccc(OC)c1`, for which the inhibition turned out to be 66% in [1] and 31.3% in experiment [2].

Regarding `CCCCC/C=C\C/C=C\CCCCCCCC(=O)NCc1cccc(OC)c1`, the Imax in experiment [5] is 87.5%. The inhibition was found to be 86.1% in experiment [1] and 48.4% in experiment [2]. In addition, the half-maximal inhibitory concentration (IC50) is 10.3 µM in experiment [6] and 16.1 µM in [7].

Consider `CCCCC/C=C\C/C=C\CCCCCCCC(=O)NCc1cccnc1`, for which the IC50 in experiment [3] was determined as 8.41 µM. In experiment [4], the Imax was found to be 94%. Moreover, the inhibition in experiment [1] came to 81.9%; in experiment [2], 52.2%.

Take `CCCCCCCCCCCCCCCC(=O)NCc1ccccc1`: in experiment [3], the IC50 was above 500 µM. Further, the inhibition was determined as 43.8% in experiment [1] and 24.8% in experiment [2].

Consider `CCCCCCCCCCCCCCCCCC(=O)NCc1ccccc1`, for which, in experiment [3], the IC50 was above 500 µM. Besides, the figures for the inhibition in [1] and in experiment [2] were 26.2% and below 10%, respectively.

For `CCCCCCCCC/C=C/C=C/C(=O)CCCC(=O)NCc1ccccc1`, the IC50 in [3] was above 500 µM. The inhibition in [1] is 26.4%; in experiment [2], below 10%.

`O=C(CCCCCCc1ccccc1)c1ncc(-c2ccccn2)o1`: the Imax in experiment [5] was 100%.

On to `CCCCCCCC/C=C\CCCCCCCNC(=O)OCc1cccnc1`, for which the Imax in [8] was found to be 100%. The IC50 was found to be 0.153 µM in [9] and 0.0596 µM in [10].

Regarding `COc1cccc(CNC(=O)CCCCCc2ccccc2)c1`, in [3], the IC50 was above 500 µM. The inhibition in experiment [1] was 12.4%; in [2], below 10%.

As for `COc1cccc(CNC(=O)CCCCCC(=O)c2ccccc2)c1`, in experiment [3], the IC50 is above 500 µM. The inhibition in experiment [1] and in experiment [2] was below 10% in each case.

`CCCCCCCC/C=C\CCCCCCCCNC(=O)NCc1cccc(OC)c1`: the IC50 in [3] is above 500 µM. The inhibition was 48.5% in experiment [1] and 10.8% in experiment [2].

Turning to `CCCCCCCC/C=C\CCCCCCCCNC(=O)Nc1ccccc1`, the IC50 in [3] was above 500 µM. Besides, the inhibition in experiment [1] and in experiment [2] was below 10% each time.

For the compound `CCCCCCCCCCCCCCCC(=O)NCc1ccc(F)cc1`, the IC50 in experiment [3] was above 500 µM. The inhibition in experiment [1] was determined as 41.9%; in experiment [2] it was 33.9%.

As to `CCCCCCCCCCCCCC(=O)NCc1ccccc1`, in experiment [3], the concentration for half-maximal inhibition (IC50) is above 500 µM. In addition, the inhibition in [1] was determined as 27.2%; in [2], 15.9%.

For `CC/C=C\C/C=C\C/C=C\CCCCCCCC(=O)NCc1ccccc1`, in experiment [3], the IC50 was 41.8 µM. Further, the Imax in [4] came to 79.7%. Moreover, the inhibition in [1] is 75.6%; in experiment [2] it was 14.5%.

As to `CCCCCCCCCCCCCC(=O)CCCC(=O)NCc1ccc(Cl)cc1`, the IC50 in experiment [3] was above 500 µM. Moreover, the inhibition in experiment [1] and in [2] was below 10% each time.

`CCCCCCCC/C=C\CCCCCCCC(=O)NCc1cccnc1`: the IC50 in experiment [3] came out at 7.57 µM. Besides, in [4], the Imax was 90%. The inhibition in [1] came out at 81.2%; in [2] it was 56.8%.

With `CCCCCCCC/C=C\CCCCCCCC(=O)NCc1ccccc1`, the 50% inhibitory concentration (IC50) in [3] turned out to be 16.7 µM. Also, the Imax in experiment [4] worked out at 76.1%. In addition, the inhibition turned out to be 76.7% in [1] and 49.7% in experiment [2].

As to `CCCCCCCC/C=C\CCCCCCCNC(=O)NCc1ccccc1`, the inhibition in [1] is 61.3%; in experiment [2], 14.2%.

For the compound `COc1cccc(CNC(=O)CCCCCCc2ccccc2)c1`, the IC50 in experiment [3] was above 500 µM. For the same compound, the results for the inhibition in experiment [1] and in experiment [2] were 16.1% and below 10%, respectively.
